Screening results (PubChem BioAssay)
Shown are actives, neighbours in structure and some others; about 11% of the full set was active somewhere.
TNAP act mid DEA = human TNAP enzyme activators, primary screen, biochemical, luminescent, intermediate phosphate acceptor level. purified TNAP, CDP-star luminescence, 100 mM DEA, 30 min; active compounds read high; scale: 0 levamisole-inhibited, 1 vehicle-only enzyme. AID 813, 2007. 64,000 tested, under 10 active. activation factor at 20 µM. Alkaline phosphatase, tissue-nonspecific isozyme (Homo sapiens), P05186;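 active means activation factor of at least 2 at 20 µM, relative to controls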
Target sequence (P05186 whole entry, looked up): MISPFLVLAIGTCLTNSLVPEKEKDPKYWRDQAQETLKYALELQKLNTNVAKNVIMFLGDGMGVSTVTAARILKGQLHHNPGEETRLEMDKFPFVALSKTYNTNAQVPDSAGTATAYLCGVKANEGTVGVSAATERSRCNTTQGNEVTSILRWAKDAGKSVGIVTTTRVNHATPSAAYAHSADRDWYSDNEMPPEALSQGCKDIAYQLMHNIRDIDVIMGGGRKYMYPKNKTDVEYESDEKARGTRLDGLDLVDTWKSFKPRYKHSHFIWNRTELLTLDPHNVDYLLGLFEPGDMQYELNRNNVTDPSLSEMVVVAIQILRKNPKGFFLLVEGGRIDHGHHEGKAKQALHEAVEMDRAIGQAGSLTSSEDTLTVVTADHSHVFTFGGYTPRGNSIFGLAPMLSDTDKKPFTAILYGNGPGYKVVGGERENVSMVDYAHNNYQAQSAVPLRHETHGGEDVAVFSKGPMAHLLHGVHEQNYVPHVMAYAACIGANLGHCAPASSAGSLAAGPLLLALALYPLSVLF
D1 mod = D1 CRE-luciferase signal change, two-sided – cell-based, HEK293 D1, dopamine EC30, D1 allosteric modulator project, primary screen | D(1A) dopamine receptor (Homo sapiens), P21728 | dopamine EC30 potentiation; actives deviate in either direction | B-score at 10 µM | actives 5.9% (n = 58,000) | AID 641, 2007;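 active means luminescence count or its row- and column-corrected plate score outside the 99.7% band of the plate's sample wells, on either side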
S1P1 ag pot = S1P1 agonists and agonism potentiators, primary screen, cell-based, primary and confirmation screens, CRE-bla reporter | S1P1 CRE-bla cells, forskolin, beta-lactamase FRET, potentiator mode; S1P1 agonist co-added at EC20, 2 nM; 100% = saturating reference agonist, 0% = basal | activation, % at 9.5 µM | actives 0.57% (n = 56,000);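 active means activation above a cutoff set at the mean activation of all tested compounds plus 3 SD, cut at about 54% in these data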;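 further: forskolin at 4 µM as EC80 and the EC20 agonist is SEW2871; 100% = SEW2871 at its EC100 plus forskolin at EC80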
M1 ag = M1 muscarinic receptor agonists, primary screen, CHO-M1 cells, Fluo-4 calcium, agonist mode | actives 3% (n = 64,000) | B-score at 10 µM | Fluo-4 calcium fluorescence; active compounds read high;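 active means fluorescence rise, raw or as B-score row- and column-corrected plate score, outside the 99.7% band of its plate's samples, either direction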
S1P3 ag = human S1P3 receptor agonists, primary screen, cell-based, primary and confirmation, NFAT-BLA reporter | activation, % at 4.5 µM | AID 373, 2006 | S1P3 NFAT-BLA reporter cells, agonism, FRET ratio; relative to 1 µM S1P, basal subtracted | actives 0.1% (n = 60,000);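 active means activation above the screen-wide mean plus 3 SD, cut at about 4.5% in these data, passing the limit was not always enough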
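Assay system: CHO cells stably expressing human S1P3, Gα16 and NFAT-β-lactamase reporter. Timing: overnight plating, 4 h compound 37 °C, 2 h substrate RT. Signal: β-lactamase FRET emission ratio 460/535 nm. Measure: percent activation versus median 1 µM S1P response, basal-subtracted, per plate. Repeats: primary screen single test, confirmation screen in triplicate.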
M1 antag = antagonists of rat M1 muscarinic receptor | Muscarinic acetylcholine receptor M1 (Rattus norvegicus), P08482 | CHO-M1 cells, Fluo-4 calcium, ACh EC80 antagonist mode; active compounds read low | B-score at 10 µM | actives 3.4% (n = 64,000) | AID 628, 2007;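 active means calcium fluorescence response, raw or row-and-column corrected B-score, differing from the plate sample mean either way at a set confidence level, mostly lower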
D1 mod confirm = D1 receptor positive allosteric modulators, retest, confirmation, cell-based, HEK293 D1, CRE-luciferase, duplicate; shares compounds with D1 mod; dopamine EC30 potentiation; active compounds read high; luminescence at 10 µM; actives 88% (n = 2,200);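 active means luminescence in either of two replicates above the same-plate mean plus 3 SD of the low-dose dopamine control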
D1 ag no DA = D1 receptor agonism without dopamine, confirmation, mechanism study for D1 allosteric modulator project, cell-based, HEK293 D1, CRE-luciferase, secondary assay 1. AID 646, 2007. shares compounds with D1 mod. luminescence, no dopamine; active compounds read high. luminescence at 10 µM. actives 0.8% (n = 1,900); in the data active means luminescence above about 3900
Isoprot counter = alters isoproterenol CRE-luciferase response in HEK293 cells; shares compounds with D1 mod; HEK293 D1 CRE-luciferase, isoproterenol EC30 counter-screen; active compounds read high; luminescence at 10 µM; actives 63% (n = 2,200);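 active means luminescence in either replicate above plate mean of wells with a partly effective reference agonist dose plus 3 SD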;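 further: isoproterenol raises cAMP through native beta-adrenoceptor Gs so signal bypasses D1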
* hit, by the source's call; / = no result shown.

SMILES | TNAP act mid DEA | D1 mod | S1P1 ag pot | M1 ag | S1P3 ag | M1 antag | D1 mod confirm | D1 ag no DA | Isoprot counter
Cc1cccc(NC(=O)c2ccccc2C(=O)O)c1 | 0.9 | 0.611 | -3.2 | / | 1.3 | / | / | / | /
COc1ccc(Br)cc1CNC(=O)CCN1C(=O)COc2ccccc21 | 0.9 | 3.63* | 38.0 | 0.5 | 0.9 | 0.0642 | 6192* | / | 2472
COc1cccc(-c2nnc(SCC(=O)OC(C)C)n2Cc2ccco2)c1 | 0.9 | -0.166 | 1.6 | -0.0823 | -0.5 | -0.351 | / | / | /
Cc1cccc(NC(=O)CCc2ccc(C)o2)c1 | 1 | -0.0402 | 3.8 | -0.058 | -1.2 | -1.29 | / | / | /
CCCc1nc(N)c(C#N)c(-c2ccco2)c1CC | 0.9 | 6.72* | / | -0.273 | -0.3 | -1.2 | 9040* | 1564 | 3488*
Cc1ccc2nc3ccc(N4CCCC4)nn3c(=O)c2c1 | 1 | 0.266 | -19.6 | -0.0303 | -0.6 | -1.02 | / | / | /
CCC(C)Nc1nc(OC)nc(N(C)C#N)n1 (stereo not given) | 0.9 | 6.86* | -2.4 | -0.0389 | -2.1 | 0.00466 | 12160* | 2240 | 3104
Cc1cc(C)n(CC(=O)n2c3ccccc3c3ccccc32)n1 | 1 | 2.01 | -55.7 | / | -0.6 | / | / | / | /
Cc1ccc(-c2cc(C(F)F)nc(NCc3cccnc3)n2)cc1 | 0.7 | 12.6* | / | -0.462 | / | 0.636 | 16464* | / | 4600*
Cc1cc(C(=O)OCC(=O)N2CCN(c3ccccc3)CC2)c2ccccc2n1 | 1 | -1.21 | 14.1 | -0.729 | 0.3 | -1.03 | / | / | /
O=C(CSc1nnc(-c2ccccc2Br)o1)N1CCc2ccccc2C1 | 0.9 | 9.92* | 11.4 | -0.213 | 1.3 | -0.0871 | 18392* | 1512 | 3928*
COc1ccc(C(=O)N2CCN=C2SCc2cccnc2)cc1OC | 0.9 | 4.81* | -8.2 | 0.145 | -1.2 | -0.0756 | 9852* | 1576 | 4156*
COc1ccc(C)cc1NC(=O)c1cnc2scc(C)n2c1=O | 0.9 | -0.603 | -22.9 | -0.683 | -0.4 | 0.435 | / | / | /
Cc1cc(NC(=O)c2cc3ncc(Br)cn3n2)no1 | 0.9 | -0.0177 | -2.5 | / | -0.6 | / | / | / | /
N#CCSc1nnc(Cc2cccc3ccccc23)n1C1CCCCC1 | 1 | / | -2.0 | 0.0194 | 0.2 | -0.756 | / | / | /
CCN1C(=O)c2ccccc2Sc2ccc(C(=O)NCCN3CCOCC3)cc21 | 0.9 | 0.0578 | 3.1 | 0.0794 | -1.7 | 0.321 | / | / | /
COc1cc2c(cc1OC)C(C(=O)Nc1ccc3c(c1)OCCO3)C1c3ccccc3CCN1C2=O (stereo not given) | 1.5 | 4.07* | -27.3 | 0.0261 | -0.1 | 0.185 | 6868* | 1804 | 2996
CCOC(=O)Cn1c(=O)c2c(nc(Br)n2Cc2ccc(Cl)cc2)n(C)c1=O | 0.9 | 0.519 | 2.8 | 0.164 | 1.1 | 0.711 | / | / | /
CNC(=O)N(C1=NCC(C)(C)S1)c1ccc(F)c(Cl)c1 | 0.9 | 10.8* | -16.4 | 0.154 | -0.6 | 0.546 | 25560* | 1876 | 5508*
